Consider one compound from ChEMBL document CHEMBL3392986, “Hydroxamic acids block replication of hepatitis C virus” (J Med Chem, 2015).

Molecules are shown by their SMILES. The source made the active and inactive calls. The rule behind the calls is not given here.

One test has as its system Hepatitis C virus. As to the kind of experiment: Antiviral activity against HCV genotype 1b infected in human Huh7 cells assessed as reduction in viral RNA level at 0.5 uM after 3 days by RT-qPCR. The conditions noted are these: in the assay text read “2 uM” for “0.5 uM”. The format is functional, Hepacivirus hominis, Huh-7. Also noted: scale not given: the % may be the effect or the level left. A digest of the protocol:
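Replicon-bearing Huh7 cells, 6 X 10^3 per well, exposed to compound in DMSO or DMSO alone for three days at 37 °C/5% CO2. Replicon RNA quantified by TaqMan Cells-to-CT RT-qPCR with NS5B primers/probe, using GAPDH in parallel wells as reference. Level relative to DMSO-treated cells calculated as 2-∆∆CT. Triplicate wells.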

In test [1] the target is Histone deacetylase 5 (Homo sapiens) (UniProt Q9UQL6). As to the kind of experiment: Inhibition of full length N-terminal GST-tagged human HDAC5 expressed in baculovirus expression system assessed as inhibition of fluorophore 7-amino-4-methylcoumarin release by fluorescence assay.
Chain of Histone deacetylase 5 (Homo sapiens) (Q9UQL6 whole entry): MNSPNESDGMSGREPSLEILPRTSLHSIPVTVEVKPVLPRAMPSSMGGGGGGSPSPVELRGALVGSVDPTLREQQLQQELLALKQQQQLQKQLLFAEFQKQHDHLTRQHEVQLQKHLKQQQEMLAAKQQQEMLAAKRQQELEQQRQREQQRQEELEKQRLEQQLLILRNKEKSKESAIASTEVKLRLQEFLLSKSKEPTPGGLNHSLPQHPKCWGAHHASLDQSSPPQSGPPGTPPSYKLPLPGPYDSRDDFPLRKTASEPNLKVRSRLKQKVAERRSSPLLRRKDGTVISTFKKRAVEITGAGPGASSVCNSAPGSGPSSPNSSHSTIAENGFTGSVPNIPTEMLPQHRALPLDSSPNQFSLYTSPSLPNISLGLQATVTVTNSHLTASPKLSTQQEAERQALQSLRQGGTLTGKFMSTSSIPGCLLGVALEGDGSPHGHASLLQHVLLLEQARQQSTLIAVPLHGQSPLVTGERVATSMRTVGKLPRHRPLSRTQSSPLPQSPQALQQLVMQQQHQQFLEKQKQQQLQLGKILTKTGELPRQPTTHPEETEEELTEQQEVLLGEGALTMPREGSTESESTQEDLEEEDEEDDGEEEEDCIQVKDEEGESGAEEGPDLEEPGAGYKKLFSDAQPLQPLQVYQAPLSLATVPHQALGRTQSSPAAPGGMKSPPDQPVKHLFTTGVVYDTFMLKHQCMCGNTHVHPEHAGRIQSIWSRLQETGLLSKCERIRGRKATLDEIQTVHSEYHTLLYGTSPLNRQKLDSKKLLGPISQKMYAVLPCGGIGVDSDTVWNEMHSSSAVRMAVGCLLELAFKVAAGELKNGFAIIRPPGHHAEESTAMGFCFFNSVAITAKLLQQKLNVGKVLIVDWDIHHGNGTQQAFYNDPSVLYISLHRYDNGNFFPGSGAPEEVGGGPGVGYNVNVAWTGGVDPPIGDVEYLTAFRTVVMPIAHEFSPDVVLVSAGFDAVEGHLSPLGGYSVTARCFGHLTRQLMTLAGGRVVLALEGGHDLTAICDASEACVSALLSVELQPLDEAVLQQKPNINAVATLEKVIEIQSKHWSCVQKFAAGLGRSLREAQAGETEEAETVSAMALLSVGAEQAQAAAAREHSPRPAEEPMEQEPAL
Test [2] deals with T1, Histone deacetylase 8 (Homo sapiens) (UniProt Q9BY41).
T1 sequence (whole entry): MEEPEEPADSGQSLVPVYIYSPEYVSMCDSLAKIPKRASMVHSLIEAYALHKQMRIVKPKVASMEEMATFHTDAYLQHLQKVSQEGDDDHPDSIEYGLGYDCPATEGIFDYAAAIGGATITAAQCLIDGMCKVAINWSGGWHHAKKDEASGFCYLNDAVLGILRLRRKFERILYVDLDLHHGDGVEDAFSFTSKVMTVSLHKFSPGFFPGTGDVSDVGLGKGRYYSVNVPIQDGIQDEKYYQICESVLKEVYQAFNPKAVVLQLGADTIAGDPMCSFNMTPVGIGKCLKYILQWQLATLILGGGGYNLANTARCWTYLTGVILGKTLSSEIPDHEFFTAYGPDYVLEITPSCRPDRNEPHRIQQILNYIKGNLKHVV
As to the kind of experiment: Inhibition of full length human HDAC8 expressed in Escherichia coli assessed as inhibition of fluorophore 7-amino-4-methylcoumarin release by fluorescence assay.

For test [3], the target named is Histone deacetylase 4 (Homo sapiens) (UniProt P56524). As to the kind of experiment: Inhibition of N-terminal GST-tagged human HDAC4 (amino acids 627 to 1085) expressed in baculovirus expression system assessed as inhibition of fluorophore 7-amino-4-methylcoumarin release by fluorescence assay.
Chain of Histone deacetylase 4 (Homo sapiens) (P56524 whole entry, the tested form may be a part): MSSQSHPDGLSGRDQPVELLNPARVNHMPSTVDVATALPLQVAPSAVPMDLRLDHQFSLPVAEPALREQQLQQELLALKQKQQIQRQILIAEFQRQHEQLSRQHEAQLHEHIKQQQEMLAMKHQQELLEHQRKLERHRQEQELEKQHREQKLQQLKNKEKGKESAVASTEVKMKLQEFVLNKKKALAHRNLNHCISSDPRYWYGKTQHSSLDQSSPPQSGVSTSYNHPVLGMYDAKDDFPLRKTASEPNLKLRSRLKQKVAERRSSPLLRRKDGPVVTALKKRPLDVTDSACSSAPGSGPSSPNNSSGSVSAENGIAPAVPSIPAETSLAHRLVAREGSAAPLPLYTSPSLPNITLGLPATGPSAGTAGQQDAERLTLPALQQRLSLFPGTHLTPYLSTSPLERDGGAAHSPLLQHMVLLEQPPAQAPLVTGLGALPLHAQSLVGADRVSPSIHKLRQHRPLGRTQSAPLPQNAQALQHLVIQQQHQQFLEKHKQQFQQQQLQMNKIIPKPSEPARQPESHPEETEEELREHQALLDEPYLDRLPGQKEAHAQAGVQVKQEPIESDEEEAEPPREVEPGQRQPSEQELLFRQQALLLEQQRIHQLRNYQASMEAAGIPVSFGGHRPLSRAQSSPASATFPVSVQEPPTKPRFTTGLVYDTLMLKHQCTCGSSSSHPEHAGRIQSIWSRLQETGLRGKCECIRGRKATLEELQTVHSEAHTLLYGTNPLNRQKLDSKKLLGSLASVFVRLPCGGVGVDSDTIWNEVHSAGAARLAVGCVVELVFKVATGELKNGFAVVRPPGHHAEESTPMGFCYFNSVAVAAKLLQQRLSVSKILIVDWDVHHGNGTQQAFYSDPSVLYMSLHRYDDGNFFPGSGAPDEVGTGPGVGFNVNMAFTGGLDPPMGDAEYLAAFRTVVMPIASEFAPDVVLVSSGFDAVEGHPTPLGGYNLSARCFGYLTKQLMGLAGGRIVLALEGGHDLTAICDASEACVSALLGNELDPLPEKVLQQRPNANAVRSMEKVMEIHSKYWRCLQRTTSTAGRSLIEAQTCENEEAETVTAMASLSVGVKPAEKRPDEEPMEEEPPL
Test [4] concerns the target T2, Histone deacetylase 7 (Homo sapiens) (UniProt Q8WUI4).
T2 sequence (whole entry): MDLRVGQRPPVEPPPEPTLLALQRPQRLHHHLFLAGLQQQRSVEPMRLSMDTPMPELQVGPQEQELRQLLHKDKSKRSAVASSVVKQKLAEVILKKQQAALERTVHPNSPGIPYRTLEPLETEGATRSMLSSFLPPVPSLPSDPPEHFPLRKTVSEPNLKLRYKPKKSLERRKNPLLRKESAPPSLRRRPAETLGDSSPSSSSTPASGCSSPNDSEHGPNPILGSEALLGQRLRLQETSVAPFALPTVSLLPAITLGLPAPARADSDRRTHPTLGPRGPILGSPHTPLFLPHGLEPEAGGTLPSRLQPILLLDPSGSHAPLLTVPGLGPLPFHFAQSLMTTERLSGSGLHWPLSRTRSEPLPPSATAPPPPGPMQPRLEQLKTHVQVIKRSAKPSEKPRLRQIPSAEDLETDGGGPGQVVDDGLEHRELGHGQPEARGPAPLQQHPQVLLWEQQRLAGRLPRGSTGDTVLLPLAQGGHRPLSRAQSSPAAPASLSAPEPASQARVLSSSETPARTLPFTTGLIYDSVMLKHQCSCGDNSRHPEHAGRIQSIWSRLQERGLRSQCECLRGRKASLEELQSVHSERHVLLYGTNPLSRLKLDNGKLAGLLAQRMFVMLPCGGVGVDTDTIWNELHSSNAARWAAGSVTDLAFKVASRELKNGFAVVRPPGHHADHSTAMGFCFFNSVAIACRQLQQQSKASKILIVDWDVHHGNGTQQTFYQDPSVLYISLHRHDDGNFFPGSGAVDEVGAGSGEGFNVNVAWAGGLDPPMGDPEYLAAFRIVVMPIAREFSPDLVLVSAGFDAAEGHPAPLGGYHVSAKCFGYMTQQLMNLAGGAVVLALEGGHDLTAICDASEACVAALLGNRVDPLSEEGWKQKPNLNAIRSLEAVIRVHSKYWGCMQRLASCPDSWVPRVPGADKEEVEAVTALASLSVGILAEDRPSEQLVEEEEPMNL
As to the kind of experiment: Inhibition of full length N-terminal GST-tagged human HDAC7 (amino acids 518 to end) expressed in baculovirus expression system assessed as inhibition of fluorophore 7-amino-4-methylcoumarin release by fluorescence assay.

For test [5], the target named is Matrix metalloproteinase-9 (Homo sapiens) (UniProt P14780). As to the kind of experiment: Inhibition of human recombinant MMP9 catalytic domain (107 to 449 aa) expressed in Escherichia coli.
Chain of Matrix metalloproteinase-9 (Homo sapiens) (P14780 whole entry, the tested form may be a part): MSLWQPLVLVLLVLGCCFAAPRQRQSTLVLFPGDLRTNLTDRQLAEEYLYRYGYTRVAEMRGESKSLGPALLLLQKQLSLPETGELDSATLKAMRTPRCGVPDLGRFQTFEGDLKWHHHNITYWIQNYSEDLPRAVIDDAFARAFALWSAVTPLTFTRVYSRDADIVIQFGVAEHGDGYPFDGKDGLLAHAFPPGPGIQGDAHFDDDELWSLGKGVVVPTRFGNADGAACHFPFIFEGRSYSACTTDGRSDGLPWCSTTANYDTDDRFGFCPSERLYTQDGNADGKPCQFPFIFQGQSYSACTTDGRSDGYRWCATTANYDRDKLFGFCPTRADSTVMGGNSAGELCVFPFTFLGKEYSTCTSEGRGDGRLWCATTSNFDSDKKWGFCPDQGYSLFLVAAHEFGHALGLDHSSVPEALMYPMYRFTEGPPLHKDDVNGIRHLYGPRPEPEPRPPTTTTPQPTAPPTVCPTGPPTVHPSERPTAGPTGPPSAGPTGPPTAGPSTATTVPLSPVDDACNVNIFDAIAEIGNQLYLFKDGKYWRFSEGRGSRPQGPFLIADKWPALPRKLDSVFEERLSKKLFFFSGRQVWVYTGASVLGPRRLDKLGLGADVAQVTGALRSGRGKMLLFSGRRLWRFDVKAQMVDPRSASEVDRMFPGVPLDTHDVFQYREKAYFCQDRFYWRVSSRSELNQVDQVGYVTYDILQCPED
Test [6] has as its target Histone deacetylase 1 (Homo sapiens) (UniProt Q13547). As to the kind of experiment: Inhibition of full length C-terminal GST-tagged human HDAC1 expressed in baculovirus expression system assessed as inhibition of fluorophore 7-amino-4-methylcoumarin release by fluorescence assay.
In test [7] the target is Matrix metalloproteinase-14 (Homo sapiens) (UniProt P50281). As to the kind of experiment: Inhibition of human recombinant […] catalytic domain (112 to 298 aa) expressed in Escherichia coli.
For test [8], the target named is Disintegrin and metalloproteinase domain-containing protein 17 (Homo sapiens) (UniProt P78536). As to the kind of experiment: Inhibition of human recombinant TACE catalytic domain (215 to 671 aa) expressed in Escherichia coli.
Chain of Disintegrin and metalloproteinase domain-containing protein 17 (Homo sapiens) (P78536 whole entry, the tested form may be a part): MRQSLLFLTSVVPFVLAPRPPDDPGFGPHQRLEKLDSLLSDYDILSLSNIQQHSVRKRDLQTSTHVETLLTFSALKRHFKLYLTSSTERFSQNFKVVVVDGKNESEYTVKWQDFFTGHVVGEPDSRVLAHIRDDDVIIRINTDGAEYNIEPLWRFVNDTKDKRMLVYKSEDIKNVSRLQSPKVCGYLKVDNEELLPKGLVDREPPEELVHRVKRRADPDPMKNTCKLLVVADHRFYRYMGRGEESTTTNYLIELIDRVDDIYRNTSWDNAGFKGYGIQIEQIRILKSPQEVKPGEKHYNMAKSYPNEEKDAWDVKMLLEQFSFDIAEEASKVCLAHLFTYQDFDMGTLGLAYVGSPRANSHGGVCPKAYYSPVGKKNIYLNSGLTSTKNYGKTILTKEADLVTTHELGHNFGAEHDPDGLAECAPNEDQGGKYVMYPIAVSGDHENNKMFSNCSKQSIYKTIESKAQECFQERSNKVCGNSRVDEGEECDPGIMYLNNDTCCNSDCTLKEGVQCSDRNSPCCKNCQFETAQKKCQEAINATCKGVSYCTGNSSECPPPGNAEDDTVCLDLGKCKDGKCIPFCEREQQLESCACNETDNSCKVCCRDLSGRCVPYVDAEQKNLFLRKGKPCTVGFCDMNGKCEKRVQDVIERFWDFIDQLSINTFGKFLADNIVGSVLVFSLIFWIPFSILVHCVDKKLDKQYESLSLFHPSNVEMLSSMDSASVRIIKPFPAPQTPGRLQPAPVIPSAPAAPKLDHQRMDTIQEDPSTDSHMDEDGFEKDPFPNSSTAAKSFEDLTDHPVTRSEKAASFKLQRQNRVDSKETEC
Test [9] concerns the target Histone deacetylase 3 (Homo sapiens) (UniProt O15379). As to the kind of experiment: Inhibition of full length C-terminal His-tagged human HDAC3 expressed in baculovirus expression system assessed as inhibition of fluorophore 7-amino-4-methylcoumarin release by fluorescence assay.
Another test relates to Hepacivirus hominis. As to the kind of experiment: Inhibition of HCV NS5B RNA dependent RNA polymerase.

Chain of Histone deacetylase 3 (Homo sapiens) (O15379 whole entry): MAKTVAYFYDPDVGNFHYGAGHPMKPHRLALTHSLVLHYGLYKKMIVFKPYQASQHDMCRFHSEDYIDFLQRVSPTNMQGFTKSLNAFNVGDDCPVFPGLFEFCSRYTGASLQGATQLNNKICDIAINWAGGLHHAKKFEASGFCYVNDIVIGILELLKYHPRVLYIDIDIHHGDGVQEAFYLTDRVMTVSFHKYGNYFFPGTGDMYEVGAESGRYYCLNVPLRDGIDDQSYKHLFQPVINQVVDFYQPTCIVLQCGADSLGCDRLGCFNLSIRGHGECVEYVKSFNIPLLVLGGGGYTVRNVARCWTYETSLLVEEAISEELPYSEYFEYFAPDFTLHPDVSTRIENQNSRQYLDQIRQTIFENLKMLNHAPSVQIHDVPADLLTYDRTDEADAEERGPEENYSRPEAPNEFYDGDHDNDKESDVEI
Chain of Histone deacetylase 1 (Homo sapiens) (Q13547 whole entry, the tested form may be a part): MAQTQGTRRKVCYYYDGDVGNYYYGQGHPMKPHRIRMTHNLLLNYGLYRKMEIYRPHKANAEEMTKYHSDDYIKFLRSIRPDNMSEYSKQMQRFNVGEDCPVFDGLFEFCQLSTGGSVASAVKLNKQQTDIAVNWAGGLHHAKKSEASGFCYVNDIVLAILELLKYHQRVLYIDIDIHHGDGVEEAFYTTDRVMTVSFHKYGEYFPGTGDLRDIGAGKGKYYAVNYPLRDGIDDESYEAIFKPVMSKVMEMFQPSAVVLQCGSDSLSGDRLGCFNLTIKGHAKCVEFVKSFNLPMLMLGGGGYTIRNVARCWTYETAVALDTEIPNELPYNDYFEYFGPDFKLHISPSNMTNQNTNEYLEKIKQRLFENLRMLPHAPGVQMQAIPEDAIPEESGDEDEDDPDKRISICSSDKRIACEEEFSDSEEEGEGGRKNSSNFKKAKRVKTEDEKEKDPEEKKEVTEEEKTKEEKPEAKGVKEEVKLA

With `O=C(NO)c1sc2ccccc2c1S(=O)(=O)c1ccccc1`, the Activity in the test with Hepatitis C virus is on record as 75%. Moreover, the inhibition entry in test [1], in [3], in [4], in test [6], in [8] and in test [9] was “inactive” in each case. In addition, in the test with Hepacivirus hominis, the inhibition result is “inactive”. In addition, the inhibition entry in test [2], in test [5] and in test [7] was “Active” each time.
